Drawing on ChEMBL document CHEMBL1142845, “Synthesis, stability, and implications of phosphothioate agonists of sphingosine-1-phosphate receptors” (Bioorg Med Chem Lett, 2005), this text covers EC50 for three molecules.

“And” between values parts separate entries of the source, which are not always exact repeats. Equal values may be shown once.

This test in a line: Effective concentration required for [35S]GTP-gamma-S binding towards Sphingosine 1-phosphate receptor G-protein complex expressed in HEK293T cells. The class given is functional, cell-based, Homo sapiens. To be noted: hek-293t. In short, it runs like this:
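Agonist-stimulated [35S]GTPγS binding was measured on individual S1P receptor–G-protein complexes overexpressed in HEK293T cells. EC50 values were taken from ligand-dependent binding, and efficacy was expressed as a percentage of the S1P maximal effect at each receptor.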
(Binding of GTPγS marks nucleotide exchange on a G protein.)
As usually defined, the EC50 is the midpoint of the concentration-response curve. A lower EC50 goes with greater potency. `CCCCCCCCc1ccc(NC(=O)[C@@H](N)[C@@H](C)OP(=O)(O)O)cc1` displayed an EC50 of 20 nM.

Regarding `CCCCCCCCc1ccc(CC[C@@H](N)CO)cc1`, the EC50 was 910 nM and 2800 nM and 8700 nM.

`CCCCCCCCc1ccc(NC(=O)[C@@H](N)[C@@H](C)O)cc1`: the EC50 is 1700 nM and 490 nM.
